Screens (PubChem)
APJ antag – antagonists of human APJ apelin receptor | CHO-K1 APJ beta-arrestin complementation, luminescence | inhibition, % at 20 µM | 330,000 compounds, 0.32% hits | AID 2521;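 active means inhibition above about 40% at 20 µM, limit read from the data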;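 further: cells challenged with 10 nM apelin-13 agonist together with compound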
CCR6 antag – blocks CCL20-driven beta-arrestin recruitment at human CCR6; P51684; CHO-K1 CCR6 PathHunter beta-arrestin, luminescence, CCL20-stimulated; inhibition, % at 20 µM; 340,000 compounds, 0.49% hits;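 active means compounds whose inhibition of the agonist-driven luminescence signal at 20 µM reaches about 50%, limit read from the data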;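 further: cells stimulated with CCL20 at 14 nM final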
EBI2 antag – blocks human EBI2 receptor beta-arrestin signaling. P32249. EBI2 beta-arrestin recruitment, luminescence, 7a,25-OHC stimulated. inhibition, % at 5 µM. 360,000 compounds, 0.81% hits. AID 651636; in the data active means inhibition above about 38%;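 further: enzyme fragment complementation signal reports receptor beta-arrestin coupling in cells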
Target sequence (P32249 whole entry, looked up, the tested form may be a part): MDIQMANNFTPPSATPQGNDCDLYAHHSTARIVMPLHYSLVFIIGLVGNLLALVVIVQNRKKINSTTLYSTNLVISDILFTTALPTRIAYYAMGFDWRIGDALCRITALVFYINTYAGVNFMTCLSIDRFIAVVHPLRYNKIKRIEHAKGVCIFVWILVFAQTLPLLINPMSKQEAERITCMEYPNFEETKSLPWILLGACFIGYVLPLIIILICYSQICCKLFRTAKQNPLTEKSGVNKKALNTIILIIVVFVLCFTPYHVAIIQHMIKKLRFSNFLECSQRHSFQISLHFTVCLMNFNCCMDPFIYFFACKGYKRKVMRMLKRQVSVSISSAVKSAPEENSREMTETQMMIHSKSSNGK
CXCR6 block – CXCR6 (human) receptor inhibition; O00574; inhibition, % at 20 µM; CHO-K1 PathHunter CXCR6 beta-arrestin, luminescence; 360,000 compounds, 0.36% hits; in the data active means inhibition above about 34%, passing the limit was not always enough;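 further: antagonist mode with CXCL16 agonist at 10 nM final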
FXN GAA850 act – increases GAA850 frataxin promoter reporter activity; HEK293 lucGAA850 FXN promoter luciferase reporter, 24 h; percent of 10 µM SAHA response; activation, % at 6 µM; 360,000 compounds, 0.56% hits; AID 540364;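 active means activation above the average of all compounds screened plus 3 SD, cutoff fixed separately per campaign, cut at about 7.5% in these data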
APJ ag – APJ receptor agonism. CHO-K1 APJ PathHunter beta-arrestin, luminescence; 0% DMSO wells, 100% apelin. activation, % at 20 µM. 330,000 compounds, 0.11% hits. AID 2520;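 active means activation more than six SD over the plate average, tested at 20 µM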
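assay system = CHO-K1 APJ beta-arrestin complementation cell line | input = cell density 1000 per well | dosing = compound 20 µM once, DMSO 1% | timing = compound 90 min 25 °C, reagent 1 h | measured by = luminescence from split beta-galactosidase complementation, Galacton Star/Emerald II substrate | read-out basis = APJ agonist activity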
Numbers stand for hits; - = inactive; . = no result given. Only some compounds are listed: those with a hit (about 2% of all), similar ones and a draw of the others.

SMILES | APJ antag | CCR6 antag | EBI2 antag | CXCR6 block | FXN GAA850 act | APJ ag
COc1ccc(C(C#N)CC(=O)c2ccc(OC)c(OCc3ccccc3)c2)cc1OC (centres undefined) | . | . | - | - | - | .
COc1cc(-c2nc(-c3ccccc3)c(-c3cc([N+](=O)[O-])ccc3C)[nH]2)cc(OC)c1OC | - | - | 38 | 49 | - | -
CCOC(=O)c1ccc(S(=O)(=O)N2CCN(CC(O)COc3ccc(C#N)cc3)CC2)cc1 (centres undefined) | - | - | 49.7 | - | - | -
CN1CCN(c2ccccc2NC(=O)c2ccc(-c3cccc(Cl)c3)o2)CC1 | - | 55 | - | - | - | -
COc1cc(/C=C2\COC/C(=C\c3ccc(O)c(OC)c3)C2=O)ccc1O | 44.2 | 56.0 | - | 40.7 | - | -
COc1cccc(NC(=O)NNC(=O)CCc2ccc(O)c(O)c2)c1 | - | - | - | - | - | -
COc1ccccc1CNS(=O)(=O)c1cc(C(=O)N(C)Cc2cccnc2)c(Cl)cc1Cl | . | - | - | - | - | .
Cc1ccc(Nc2nc(-c3cccnc3)cs2)cc1Cl | - | - | 48 | - | - | -
O=C(NC(Nc1nc2ccc([N+](=O)[O-])cc2s1)(C(F)(F)F)C(F)(F)F)c1ccccc1Cl | - | 56 | - | - | - | -
NCCNC(=O)Cc1cccc(NC(=O)Cc2ccc(Nc3ncnc4c3ncn4[C@@H]3O[C@H](CO)[C@@H](O)[C@H]3O)cc2)c1 | - | - | - | - | 10.2 | -
COCCNC(=O)C1(C)CCCN(C(=O)c2c(-c3ccccc3)noc2C)C1 (centres undefined) | . | . | - | - | - | .
O=C1C=CC(=O)N1Cc1ccccc1 | - | 106.7 | - | 89.6 | - | -
O=C(Nc1ccccc1N1CCCCC1)c1ccc(-c2cccc(Cl)c2)o1 | - | - | - | - | - | -
Nc1[nH]n2c(=O)cc(-c3ccccc3)nc2c1N=Nc1ccccc1 | - | 51.0 | - | - | - | -
CCOCCCn1c(SCC(=O)Nc2ccc3[nH]c(=O)[nH]c3c2)nc2ccccc2c1=O | - | - | - | - | - | -
OC[C@@H]1CN(Cc2ccc3c(c2)OCO3)C[C@H](n2cnc3c(NCc4ccc(F)cc4)ncnc32)O1 | . | . | - | - | - | .
Cc1ccccc1C(=O)Nc1cccc(C(=O)N/N=C/c2cc(Cl)cc([N+](=O)[O-])c2O)c1 | - | 71 | - | - | - | -
C[C@H]1CN([C@@H](C)CO)C(=O)Cc2cc(NC(=O)Cn3cnnn3)ccc2O[C@H]1CN(C)Cc1ccncc1 | - | - | - | - | - | -
Cc1ccc(S(=O)(=O)N2[C@@H](c3cccc(Cl)c3)C(C(=O)O)=CC[C@H]2c2ccc3c(c2)OCO3)cc1 | - | - | - | - | - | -
C(=N\Nc1nc2ccccc2s1)/c1ccccn1 | - | 77 | . | . | . | -
O=C1C(Cl)=C(Nc2ccccc2)C(=O)c2ccccc21 | . | 53 | - | - | - | .
Cc1cc(-c2ccc(N=Nc3c(S(=O)(=O)O)cc4cc(S(=O)(=O)O)cc(N)c4c3O)c(C)c2)ccc1N=Nc1c(S(=O)(=O)O)cc2cc(S(=O)(=O)O)cc(N)c2c1O | 78.0 | . | . | . | . | -
CC(=O)Nc1ccc(CN(C)c2c(C)nc3ccc(C(=O)NCCCn4ccnc4)cn23)cc1 | . | . | - | - | - | .
CC(=O)N1N=C(c2ccc(Br)cc2)CC1c1ccc(Br)cc1 (centres undefined) | . | . | - | - | - | .
Cc1cccc(C)c1-n1nnnc1C(c1ccnc2ccccc12)N1CCN(c2ccccc2F)CC1 (centres undefined) | . | . | - | - | . | .
SMILES | APJ antag | CCR6 antag | EBI2 antag | CXCR6 block | FXN GAA850 act | APJ ag
COC(=O)C1=NN(C(=O)c2cccc(Br)c2)C(O)(c2ccc(Cl)cc2)C1 (centres undefined) | - | . | - | 45.3 | - | -
O=C(CSc1nnc(SCc2ccccc2)s1)N/N=C/C=C\c1ccco1 | - | - | - | - | - | -
COc1ccccc1C(=O)NNC(=S)NC(=O)c1cc(OC)c(OC)c(OC)c1 | - | 58.4 | - | - | - | -
COc1ccc(S(=O)(=O)N(CC(=O)NCCSc2ccccn2)c2ccccc2)cc1 | - | - | - | - | - | -
CS(=O)(=O)c1ccc(C(=O)OCc2nnc(-c3ccc(Cl)cc3)o2)cc1[N+](=O)[O-] | - | - | - | - | 14 | -
COc1ccc(C/C(N)=N/OC(=O)c2ccc(Cl)cc2)cc1 | - | - | - | - | - | -
CN1C[C@@H]2[C@@H]3C(=O)N(Cc4ccccc4)C(=O)[C@@H]3[C@](Cc3ccccc3)(C1=O)N2C(=O)c1ccc(Br)cc1 | . | - | - | - | - | .
Nc1ncn(-c2ncc(C(F)(F)F)cc2Cl)n1 | - | - | - | - | - | -
